The source made the active and inactive calls. The calls are words filed in the database; no cut-off is given here.
Legend:
[1] = biological target: T1, Eukaryotic initiation factor 4A-III (Homo sapiens, UniProt P38919); test: Inhibition of MLN51-induced full-length human recombinant His6-tagged eIF4A3 RNA dependent ATPase activity expressed in Escherichia coli BL21(DE3) using single stranded poly(U) RNA as substrate after 30 mins by ADP-Glo luminescence assay
In short: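 ADP-Glo luminescence read-out with 150 nM eIF4A3 plus an equimolar amount of MLN51. Substrates were 35 μM ATP and 1.5 μg/mL poly(U), both at Km. Buffer: 20 mM Tris-HCl pH 7.5, 2.5 mM MgCl2, 100 mM KCl, 1 mM DTT, 0.01% Tween20. Enzyme was added last to start the reaction, then incubated 30 min at room temperature. No-enzyme wells were taken as 100% inhibition and the complete reaction as 0%.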

[2] = biological target: T1, Eukaryotic initiation factor 4A-III; test: Inhibition of eIF4A3 (unknown origin) expressed in HEK293T cells assessed as NMD suppression at 3 uM after 6 hrs by luciferase reporter gene assay relative to control; type: cell-based
In short: (§1)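 HEK293T cells were co-transfected (Lipofectamine LTX) with the pGL4.12 SV40-Luc2CP-BGG NMD reporter and a pRL-TK renilla control. After 24 h of transfection, cells were treated with compound for 6 h. Firefly/renilla luciferase ratio was measured by dual-luciferase assay and normalized to DMSO-treated cells, n = 2.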

[3] = biological target: T1, Eukaryotic initiation factor 4A-III; test: Inhibition of eIF4A3 (unknown origin) expressed in HEK293T cells assessed as NMD suppression at 10 uM after 6 hrs by luciferase reporter gene assay relative to control; type: cell-based; in short: as §1
[4] = biological target: T1, Eukaryotic initiation factor 4A-III; test: Binding affinity to full-length human recombinant His6-tagged eIF4A3 expressed in Escherichia coli BL21(DE3) assessed as dissociation rate constant by surface plasmon resonance assay
In short: (§2)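 eIF4A3 amine-coupled to a CM7 sensor chip (5000–10 000 RU) in HBS-P+ with 1 mM DTT. Binding was run at 25 °C in 20 mM Tris-HCl pH 8.0, 150 mM NaCl, 0.2 mM TCEP, 0.02% P20 and 1–2% DMSO. Compound series of 6–12 concentrations were injected for 60–120 s at 50 μL/min, with dissociation followed for 120–1200 s. Sensorgrams were double-referenced and globally fitted to a 1:1 model.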

[5] = biological target: T1, Eukaryotic initiation factor 4A-III; test: Binding affinity to full-length human recombinant His6-tagged eIF4A3 expressed in Escherichia coli BL21(DE3) assessed as dissociation half life by surface plasmon resonance assay; in short: as §2
[6] = biological target: T1, Eukaryotic initiation factor 4A-III; test: Binding affinity to full-length human recombinant His6-tagged eIF4A3 expressed in Escherichia coli BL21(DE3) assessed as association rate constant by surface plasmon resonance assay; in short: as §2
[7] = biological target: T1, Eukaryotic initiation factor 4A-III; test: Binding affinity to full-length human recombinant His6-tagged eIF4A3 expressed in Escherichia coli BL21(DE3) by surface plasmon resonance assay
In short: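 eIF4A3 immobilized on CM7 chip by amine coupling (5000–10 000 RU) in HBS-P+ with 1 mM DTT. Binding run at 25 °C in 20 mM Tris-HCl pH 8.0, 150 mM NaCl, 0.2 mM TCEP, 0.02% P20, 1−2% DMSO. Compound injected at 6−12 concentrations for 60−120 s at 50 μL/min, dissociation followed 120−1200 s. Sensorgrams double-referenced, globally fitted to 1:1 model.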

T1 sequence (P38919 whole entry): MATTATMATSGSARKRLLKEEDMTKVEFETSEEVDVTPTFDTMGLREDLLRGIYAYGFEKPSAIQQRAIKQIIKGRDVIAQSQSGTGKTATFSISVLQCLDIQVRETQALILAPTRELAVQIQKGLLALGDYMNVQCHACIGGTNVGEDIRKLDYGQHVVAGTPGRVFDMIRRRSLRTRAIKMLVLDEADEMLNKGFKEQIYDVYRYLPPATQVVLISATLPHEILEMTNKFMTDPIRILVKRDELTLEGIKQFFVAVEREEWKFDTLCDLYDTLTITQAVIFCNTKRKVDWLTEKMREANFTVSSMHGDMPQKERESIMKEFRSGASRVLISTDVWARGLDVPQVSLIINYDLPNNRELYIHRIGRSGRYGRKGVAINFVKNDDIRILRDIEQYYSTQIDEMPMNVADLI

Structure (SMILES) | IC50 [1] [µM] | also measured
O=C(c1cnc(-c2ccccc2)o1)N1CCN(C(=O)c2ccccc2Cl)C(c2ccc(Cl)cc2)C1 (configuration not stated) | > 100 | –
O=C(c1cnn2cc(Br)ccc12)N1CCN(C(=O)c2ccc(Br)cc2)C(c2ccc(Cl)cc2)C1 (configuration not stated) | 0.42 | NMD suppression activity (qualitative) [2]: Active; fold change (FC) [3]: 1.9
Cc1c(C(=O)N2CCN(C(=O)c3ccc(Cl)cc3)C(c3ccc(Cl)cc3)C2)cnn1-c1ccccc1 (configuration not stated) | 1.6 | –
O=C(c1n[nH]c2ccccc12)N1CCN(C(=O)c2ccc(Cl)cc2)C(c2ccc(Cl)cc2)C1 (configuration not stated) | 62 | –
O=C(c1cnc(-c2ccccc2)o1)N1CCN(C(=O)c2ccc(Cl)cc2)C(c2ccc(Cl)cc2)C1 (configuration not stated) | 2.2 | –
O=C(c1cnc(-c2ccccc2)o1)N1CCN(Cc2ccc(Cl)cc2)C(c2ccc(Cl)cc2)C1 (configuration not stated) | > 100 | –
O=C(c1cnc(-c2ccccc2)o1)N1CCN(C(=O)c2ccc(Br)cc2)C(c2ccc(Cl)cc2)C1 (configuration not stated) | 0.66 | –
O=C(c1cnc(-c2ccccc2)o1)N1CCN(C(=O)c2ccc(Cl)cc2)C(C2CCCCC2)C1 (configuration not stated) | > 100 | –
N#Cc1ccc(-c2ncc(C(=O)N3CCN(C(=O)c4ccc(Cl)cc4)C(c4ccc(Cl)cc4)C3)o2)cc1 (configuration not stated) | 8.4 | –
COc1ccc2c(C(=O)N3CCN(C(=O)c4ccc(Br)cc4)C(c4ccc(Cl)cc4)C3)cnn2c1 (configuration not stated) | 0.92 | NMD suppression activity (qualitative) [2]: Active; fold change (FC) [3]: 1.7
O=C(c1ccc(Cl)cc1)N1CCN(Cc2cnc(-c3ccccc3)o2)CC1c1ccc(Cl)cc1 (configuration not stated) | > 100 | –
N#Cc1cccc(-c2ncc(C(=O)N3CCN(C(=O)c4ccc(Br)cc4)C(c4ccc(Cl)cc4)C3)o2)c1 (configuration not stated) | 0.36 | NMD suppression activity (qualitative) [2]: Active; fold change (FC) [3]: 1.8
N#Cc1cccc(-c2ncc(C(=O)N3CCN(C(=O)c4ccc(Cl)cc4)C(c4ccc(Cl)cc4)C3)o2)c1 (configuration not stated) | 0.6 | –
O=C(c1cnn2cc(Br)ccc12)N1CCN(C(=O)c2ccc(Cl)cc2)C(c2ccc(Cl)cc2)C1 (configuration not stated) | 0.72 | –
O=C(c1cnc(-c2ccccc2)o1)N1CCN(C(=O)c2ccccc2)C(c2ccc(Cl)cc2)C1 (configuration not stated) | 11 | –
O=C(c1cnn2ccc(Br)cc12)N1CCN(C(=O)c2ccc(Cl)cc2)C(c2ccc(Cl)cc2)C1 (configuration not stated) | 0.83 | –
Cc1c(C(=O)N2CCN(C(=O)c3ccc(Br)cc3)C(c3ccc(Cl)cc3)C2)cnn1-c1cccc(C#N)c1 (configuration not stated) | 0.58 | NMD suppression activity (qualitative) [2]: Active; fold change (FC) [3]: 2.3
O=C(c1cnn2ccccc12)N1CCN(C(=O)c2ccc(Cl)cc2)C(c2ccc(Cl)cc2)C1 (configuration not stated) | 1.1 | –
O=C(c1cnn2cc(Br)ccc12)N1CCN(C(=O)c2ccc(Br)cc2)[C@@H](c2ccc(Cl)cc2)C1 | 0.2 | K [4]: 1.6 ×10⁻³ /s; T1/2 [5]: 7.3 min; K [6]: 2.8 ×10⁴ /M/s; Kd [7]: 0.057 µM

Structure (SMILES) | IC50 [1] [µM] | also measured
O=C(c1cnn2cccc(Br)c12)N1CCN(C(=O)c2ccc(Cl)cc2)C(c2ccc(Cl)cc2)C1 (configuration not stated) | 8.9 | –
N#Cc1ccc2c(C(=O)N3CCN(C(=O)c4ccc(Br)cc4)C(c4ccc(Cl)cc4)C3)cnn2c1 (configuration not stated) | 9 | –
N#Cc1ccccc1-c1ncc(C(=O)N2CCN(C(=O)c3ccc(Cl)cc3)C(c3ccc(Cl)cc3)C2)o1 (configuration not stated) | 2.1 | –
O=C1C(c2ccc(Cl)cc2)N(C(=O)c2ccc(Cl)cc2)CCN1Cc1cnc(-c2ccccc2)o1 (configuration not stated) | > 100 | –
O=C(c1c[nH]c2ccccc12)N1CCN(C(=O)c2ccc(Cl)cc2)C(c2ccc(Cl)cc2)C1 (configuration not stated) | 2.3 | –
O=C(c1cnn2cc(Br)ccc12)N1CCN(C(=O)c2ccc(Br)cc2)[C@H](c2ccc(Cl)cc2)C1 | 60 | K [4]: 2.4 ×10⁻² /s; T1/2 [5]: 0.477 min; K [6]: 1.5 ×10³ /M/s; Kd [7]: 16 µM
O=C(c1cnn(-c2ccccc2)c1)N1CCN(C(=O)c2ccc(Cl)cc2)C(c2ccc(Cl)cc2)C1 (configuration not stated) | 2.4 | –
Cc1c(C(=O)N2CCN(C(=O)c3ccc(Br)cc3)[C@H](c3ccc(Cl)cc3)C2)cnn1-c1cccc(C#N)c1 | > 100 | fold change (FC) [2]: 1.1; fold change (FC) [3]: 1.34
O=C(c1coc(-c2ccccc2)n1)N1CCN(C(=O)c2ccc(Cl)cc2)C(c2ccc(Cl)cc2)C1 (configuration not stated) | 69 | –
O=C(c1cnc(-c2ccccc2)o1)N1CCCN(C(=O)c2ccc(Cl)cc2)C(c2ccc(Cl)cc2)C1 (configuration not stated) | > 100 | –
O=C(c1cnn2c(Br)cccc12)N1CCN(C(=O)c2ccc(Cl)cc2)C(c2ccc(Cl)cc2)C1 (configuration not stated) | 1.9 | –
N#Cc1ccnc(-c2ncc(C(=O)N3CCN(C(=O)c4ccc(Br)cc4)C(c4ccc(Cl)cc4)C3)o2)c1 (configuration not stated) | 0.39 | NMD suppression activity (qualitative) [2]: Active; fold change (FC) [3]: 1.8
O=C(c1cnc(-c2ccccc2)o1)N1CCN(C(=O)c2ccc(Cl)cc2)C(c2cccc(Cl)c2)C1 (configuration not stated) | > 100 | –
O=C(c1cnc(-c2ccccc2)o1)N1CCN(C(=O)c2ccc(Cl)cc2)C(c2ccccc2Cl)C1 (configuration not stated) | > 100 | –
O=C(c1cnc(-c2ccccc2)o1)N1CCN(C(=O)c2cccc(Cl)c2)C(c2ccc(Cl)cc2)C1 (configuration not stated) | > 100 | –
O=C(c1ncc(-c2ccccc2)o1)N1CCN(C(=O)c2ccc(Cl)cc2)C(c2ccc(Cl)cc2)C1 (configuration not stated) | > 100 | –
O=C(c1ccn(-c2ccccc2)n1)N1CCN(C(=O)c2ccc(Cl)cc2)C(c2ccc(Cl)cc2)C1 (configuration not stated) | > 100 | –
C[C@H]1C[C@@]2(O[C@H]3C[C@H]4[C@@H]5CC[C@H]6C[C@H](O)CC[C@]6(C)[C@H]5[C@@H](O)C[C@]4(C)[C@H]3[C@@]2(C)O)OC1(C)C | – | Activity [7]: Dose-dependent effect
